This passage reports inhibition, EC50 and selectivity ratio results from ChEMBL document CHEMBL1122491, “Synthesis and biological activity of 5-(trifluoromethyl)- and 5-(pentafluoroethyl)pyrimidine nucleoside analogues” (J Med Chem, 1983).

The subject of data set [1] is Human alphaherpesvirus 1. Kind of data set: In vitro percent inhibition of replication of HSV-1 cells at 100 uM concentration. The data set is classed as functional. As to conditions: Human alphaherpesvirus 1, HSV-1. In outline:
(§1)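 Confluent Vero monolayers in Dulbecco's medium + 10% fetal calf serum were infected with HSV-1 strain CL-101 at MOI 10. After 1 h adsorption at 37 °C, the inoculum was removed and the cells washed with PBS. Compound in serum-containing medium was added for 40 h at 37 °C. Virus released by one freeze-thaw was titred by plaque assay on Vero cells. Percent inhibition was pfu relative to drug-free cultures. ED50 came from dose-response curves of at least two independent experiments.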

The subject of data set [2] is Human alphaherpesvirus 1. Nature of the data set: Concentration required to inhibit replication of HSV-1 cell by 50%. As to conditions: Human alphaherpesvirus 1, HSV-1; read-out: ED50 (the source's name). The data set is classed as functional. A digest of the protocol: as §1
Data set [3] relates to L1210. Nature of the data set: In vitro percent inhibition of replication of L1210 cells at 100 uM concentration. Format: functional. Particulars: Mus musculus. A digest of the protocol:
(§2)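 Mouse L1210 and S-180 suspension cultures were kept in Fischer's medium + 10% horse serum at 37 °C, 5% CO2. Exponentially growing cells at 2 × 10⁴ cells/mL were given compound. The increase in cell number versus drug-free control was counted after 24, 48 and 72 h. ED50 came from dose-response curves of at least two independent experiments.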

A short description of data set [4]: In vitro percent inhibition of replication of S-180 cells at 100 uM concentration. Format: functional. As to conditions: Mus musculus. In outline:
as §2

In data set [5] the test system is Human alphaherpesvirus 1. Kind of data set: In vitro percent inhibition of replication of HSV-1 cells at 20 uM concentration. Format: functional. Particulars: Human alphaherpesvirus 1, HSV-1. A digest of the protocol: as §1
Data set [6] has as its system Human alphaherpesvirus 1. Nature of the data set: In vitro percent inhibition of replication of HSV-1 cells at 40 uM concentration. The data set is classed as functional. Particulars: Human alphaherpesvirus 1, HSV-1. A digest of the protocol:
as §1

The test system of data set [7] is Human alphaherpesvirus 1. Nature of the data set: In vitro percent inhibition of replication of HSV-1 cells at 80 uM concentration. Format: functional. Particulars: Human alphaherpesvirus 1, HSV-1. In outline:
as §1

Data set [8] deals with L1210. Kind of data set: Concentration required to inhibit replication of L1210 cell by 50%. Format: functional. Particulars: Mus musculus, read-out: ED50 (the source's name). A digest of the protocol:
as §2

In data set [9] the test system is L1210. Nature of the data set: In vitro percent inhibition of replication of L1210 cells at 25 uM concentration. Format: functional. As to conditions: Mus musculus. In outline: as §2
For data set [10], the system named is L1210. Nature of the data set: In vitro percent inhibition of replication of L1210 cells at 50 uM concentration. The data set is classed as functional. Particulars: Mus musculus. In outline:
as §2

Data set [11] in a line: Concentration required to inhibit replication of S-180 cell by 50%. Particulars: Mus musculus, read-out: ED50 (the source's name). The data set is classed as functional. A digest of the protocol: as §2
Data set [12] can be described thus: In vitro percent inhibition of replication of S-180 cells at 25 uM concentration. Particulars: Mus musculus. The data set is classed as functional. In outline:
as §2

Data set [13] in a line: In vitro percent inhibition of replication of S-180 cells at 50 uM concentration. The data set is classed as functional. Particulars: Mus musculus. A digest of the protocol: as §2
Data set [14] concerns Vero. Nature of the data set: Concentration required to inhibit replication of vero cell by 50%. Format: functional. As to conditions: Chlorocebus sabaeus, read-out: ED50 (the source's name). In outline: (§3)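 Uninfected Vero cells were seeded at 0.1 confluency in Dulbecco's medium + 10% fetal calf serum and grown 1 day at 37 °C, 5% CO2. Compound was then added in growth medium. Cells were detached with 0.125% trypsin/0.02% EDTA for 15 min at 37 °C, dispersed by pipetting, stained with Trypan blue and counted by hemocytometer. ED50 came from dose-response curves of at least two independent experiments.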

Data set [15] deals with Vero. Nature of the data set: In vitro percent inhibition of replication of vero cells at 100 uM concentration. Format: functional. Particulars: Chlorocebus sabaeus. A digest of the protocol:
as §3

Data set [16] has as its system Vero. Nature of the data set: In vitro percent inhibition of replication of vero cells at 25 uM concentration. Format: functional. As to conditions: Chlorocebus sabaeus. A digest of the protocol:
as §3

For data set [17], the system named is Vero. Kind of data set: In vitro percent inhibition of replication of vero cells at 5 uM concentration. The data set is classed as functional. Particulars: Chlorocebus sabaeus. In outline: as §3
The test system of data set [18] is Vero. Nature of the data set: In vitro percent inhibition of replication of vero cells at 50 uM concentration. Format: functional. As to conditions: Chlorocebus sabaeus. A digest of the protocol:
as §3

Data set [19] is described as follows: Therapeutic index was determined as the ratio fo ED50(vero)/ ED50(HSV-1). As to conditions: monkey, Vero cells. A digest of the protocol:
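Ratio of ED50 for uninfected Vero cell replication (cell counts after compound exposure) to ED50 for HSV-1 yield in Vero cells (plaque titration after 40 h infection at MOI 10). Both ED50 values were estimated from dose-response curves of at least two independent experiments.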

Data set [20] deals with Human alphaherpesvirus 1. Kind of data set: In vitro percent inhibition of replication of HSV-1 cells at 10 uM concentration. The data set is classed as functional. Particulars: Human alphaherpesvirus 1, HSV-1. In outline: as §1
Data set [21] relates to Human alphaherpesvirus 1. Kind of data set: In vitro percent inhibition of replication of HSV-1 cells at 5 uM concentration. The data set is classed as functional. Particulars: Human alphaherpesvirus 1, HSV-1. In outline: as §1
The subject of data set [22] is Human alphaherpesvirus 1. Kind of data set: In vitro percent inhibition of replication of HSV-1 cells at 1.25 uM concentration. Format: functional. As to conditions: Human alphaherpesvirus 1, HSV-1. A digest of the protocol: as §1
Data set [23] has as its system Human alphaherpesvirus 1. Nature of the data set: In vitro percent inhibition of replication of HSV-1 cells at 12.5 uM concentration. Format: functional. As to conditions: Human alphaherpesvirus 1, HSV-1. In outline: as §1
In data set [24] the test system is L1210. Kind of data set: In vitro percent inhibition of replication of L1210 cells at 12.5 uM concentration. The data set is classed as functional. As to conditions: Mus musculus. A digest of the protocol: as §2
The nature of data set [25]: In vitro percent inhibition of replication of S-180 cells at 12.5 uM concentration. The data set is classed as functional. Particulars: Mus musculus. A digest of the protocol: as §2
In data set [26] the test system is Human alphaherpesvirus 1. Kind of data set: In vitro percent inhibition of replication of HSV-1 cells at 50 uM concentration. Format: functional. Particulars: Human alphaherpesvirus 1, HSV-1. In outline:
as §1

The test system of data set [27] is L1210. Kind of data set: In vitro percent inhibition of replication of L1210 cells at 200 uM concentration. The data set is classed as functional. As to conditions: Mus musculus. In outline:
as §2

For data set [28], the system named is L1210. Nature of the data set: In vitro percent inhibition of replication of L1210 cells at 400 uM concentration. The data set is classed as functional. As to conditions: Mus musculus. A digest of the protocol: as §2
Data set [29] is described as follows: In vitro percent inhibition of replication of S-180 cells at 200 uM concentration. The data set is classed as functional. As to conditions: Mus musculus. In outline: as §2
The subject of data set [30] is Vero. Nature of the data set: In vitro percent inhibition of replication of vero cells at 200 uM concentration. The data set is classed as functional. As to conditions: Chlorocebus sabaeus. In outline:
as §3

Data set [31] concerns Vero. Nature of the data set: In vitro percent inhibition of replication of vero cells at 400 uM concentration. The data set is classed as functional. As to conditions: Chlorocebus sabaeus. In outline:
as §3

Data set [32] has as its system Vero. Nature of the data set: In vitro percent inhibition of replication of vero cells at 1 uM concentration. As to conditions: Chlorocebus sabaeus. Format: functional. A digest of the protocol: as §3
Data set [33] has as its system Vero. Kind of data set: In vitro percent inhibition of replication of vero cells at 10 uM concentration. Format: functional. Particulars: Chlorocebus sabaeus. A digest of the protocol: as §3
Data set [34] is described as follows: In vitro percent inhibition of replication of S-180 cells at 0.1 uM concentration. The data set is classed as functional. Particulars: Mus musculus. In outline:
as §2

For the compound `O=c1[nH]c(=O)n(C2C[C@@H](O)[C@@H](CO)O2)cc1C(F)(F)C(F)(F)F` (stereo partly drawn), the inhibition at 100 µM with Human alphaherpesvirus 1 [1] came out at 15%; in the data set with L1210 [3], 17%; in data set [4] it was 28%. Also, the EC50 with Human alphaherpesvirus 1 [2] is above 400 µM.
For `CC(=O)OC[C@H]1OC(n2cc(C(F)(F)F)c(=O)[nH]c2=O)[C@H](OC(C)=O)[C@H]1OC(C)=O` (stereo partly drawn), the inhibition at 20 µM with Human alphaherpesvirus 1 [5] was found to be 92%. The compound further came in with an inhibition at 40 µM in the data set with Human alphaherpesvirus 1 [6] of 97%. The same compound registered an inhibition at 80 µM in the data set on Human alphaherpesvirus 1 [7] of 98%. Moreover, the EC50 with Human alphaherpesvirus 1 [2] came out at 7 µM; with L1210 [8], 45 µM; in data set [11], 25 µM; in the data set with Vero [14], 45 µM. Further, the inhibition at 100 µM in the data set with L1210 [3] is 95%; in data set [4] it was 95%; in the data set on Vero [15] it was 100%. The inhibition at 25 µM in the data set on L1210 [9] is 13%; in data set [12], 47%; in the data set on Vero [16], 8%. Also, the inhibition at 50 µM in the data set on L1210 [10] was found to be 58%; in data set [13], 60%; in the data set with Vero [18], 57%. Moreover, the inhibition at 5 µM with Vero [17] amounted to 0%; with Human alphaherpesvirus 1 [21], 17%. Further, the selectivity ratio in [19] stood at 6.4. The same compound returned an inhibition at 10 µM in the data set on Human alphaherpesvirus 1 [20] of 61%.
`CC(=O)OC[C@H]1OC(n2cc(C(F)(F)C(F)(F)F)c(=O)[nH]c2=O)C[C@H]1OC(C)=O` (stereo partly drawn) yielded an inhibition at 1.25 µM in the data set with Human alphaherpesvirus 1 [22] of 26%. For the same compound, the inhibition at 12.5 µM came to 51% with Human alphaherpesvirus 1 [23], 14% in the data set on L1210 [24] and 37% in data set [25]. Besides, in the data set on Human alphaherpesvirus 1 [2], the EC50 was 12.5 µM.
On to `O=c1[nH]c(=O)n(C2O[C@H](CO)[C@@H](O)[C@@H]2O)cc1C(F)(F)F` (stereo partly drawn), for which the inhibition at 100 µM with Human alphaherpesvirus 1 [1] was determined as 99%; with L1210 [3], 66%; in [4] it was 59%; in the data set on Vero [15] it was 4%. Also, the inhibition at 50 µM was found to be 88% in the data set with Human alphaherpesvirus 1 [26], 33% with L1210 [10], 46% in data set [13] and 0% in the data set on Vero [18]. Moreover, the EC50 turned out to be 5 µM in the data set with Human alphaherpesvirus 1 [2], 70 µM with L1210 [8], 65 µM in data set [11] and 320 µM with Vero [14]. Also, the inhibition at 200 µM is 84% in the data set on L1210 [27], 71% in [29] and 14% in the data set with Vero [30]. The figures for the inhibition at 25 µM (with L1210 [9]; in data set [12]) were 19% and 41%, respectively. Further, the inhibition at 400 µM in the data set with L1210 [28] amounted to 87%; in the data set on Vero [31] it was 66%. Besides, the selectivity ratio in data set [19] stood at 64. This compound registered an inhibition at 10 µM in the data set with Human alphaherpesvirus 1 [20] of 74%.
For `O=c1[nH]c(=O)n([C@H]2C[C@H](O)[C@@H](CO)O2)cc1C(F)(F)F` [TRIFLURIDINE], the inhibition at 1 µM in the data set on Vero [32] stood at 63%. This compound had an inhibition at 10 µM with Vero [33] of 100%. In [34], the inhibition at 0.1 µM was 100%.

As a reminder, the inhibition is the percentage by which the read-out fell short of the control. Lower therefore signals little suppression.
